Assay results taken from ChEMBL document CHEMBL1132720 (J Med Chem, 1999).
Active and inactive are the calls of the source. The rule behind the calls is not given here.

Assays:
Assay type in all cases: functional, cell membranes
[1] = biological target: P2Y purinoceptor 1 (Meleagris gallopavo) (UniProt P49652); test: In vitro agonist activity at P2Y1 receptor in turkey erythrocyte membranes; No effect at 100 uM.
[2] = biological target: P2Y purinoceptor 1 (Meleagris gallopavo) (UniProt P49652); test: Antagonist activity for inhibition of PLC elicited by 10 nM 2-MeSADP at P2Y purinoceptor 1 in the turkey erythrocyte membranes; No effect, low potency
How it was run: (§1)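 [3H]inositol-labeled turkey erythrocyte ghosts in pH 7.0 Hepes medium with 1 μM GTPγS were incubated 5 min at 30 °C with test nucleotide plus 10 nM 2-MeSADP. Total [3H]inositol phosphates were separated by anion-exchange. […] Maximal inhibition is 100 minus residual stimulation at the highest concentration; n = 3 unless stated. "No effect" means none at 100 μM.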

P2Y purinoceptor 1 [3] = biological target: T1, P2Y purinoceptor 1 (Meleagris gallopavo, UniProt P49652); test: In vitro antagonist activity at P2Y1 receptor in turkey erythrocyte membranes.
T1 sequence (P49652 whole entry): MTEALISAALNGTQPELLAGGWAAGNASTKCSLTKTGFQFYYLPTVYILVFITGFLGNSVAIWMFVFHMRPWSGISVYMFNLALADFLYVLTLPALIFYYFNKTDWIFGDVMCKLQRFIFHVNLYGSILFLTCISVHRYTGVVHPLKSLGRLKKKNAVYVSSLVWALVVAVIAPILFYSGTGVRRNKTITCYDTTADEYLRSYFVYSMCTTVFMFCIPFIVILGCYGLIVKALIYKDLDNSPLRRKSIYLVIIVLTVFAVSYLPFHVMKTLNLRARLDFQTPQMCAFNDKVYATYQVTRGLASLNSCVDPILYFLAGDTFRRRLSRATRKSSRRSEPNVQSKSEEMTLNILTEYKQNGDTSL
How it was run: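 [3H]inositol-labeled turkey erythrocyte ghosts in pH 7.0 Hepes medium with 1 μM GTPγS were incubated 5 min at 30 °C with test nucleotide plus 10 nM 2-MeSADP. Total [3H]inositol phosphates were separated by anion-exchange. Maximal inhibition is 100 minus residual stimulation at the highest concentration; n = 3 unless stated. "No effect" means none at 100 μM.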

[4] = biological target: P2Y purinoceptor 1 (Meleagris gallopavo) (UniProt P49652); test: Antagonist activity for inhibition of PLC elicited by 10 nM 2-MeSADP at P2Y purinoceptor 1 in turkey erythrocyte membranes; how it was run: as §1
P2Y purinoceptor 1 [5] = biological target: T1, P2Y purinoceptor 1; test: Concentration at which 50% of the maximal effect (stimulation of PLC at P2Y1 receptor in the turkey erythrocyte membranes) is reached
[6] = biological target: P2Y purinoceptor 1 (Meleagris gallopavo) (UniProt P49652); test: Agonist activity for stimulation of PLC at P2Y purinoceptor 1 in the turkey erythrocyte membranes.
[7] = biological target: P2Y purinoceptor 1 (Meleagris gallopavo) (UniProt P49652); test: Antagonist activity for inhibition of PLC elicited by 10 nM 2-MeSADP at P2Y purinoceptor 1 in the turkey erythrocyte membranes; No effect; how it was run: as §1
P2Y purinoceptor 1 [8] = biological target: T1, P2Y purinoceptor 1; test: Concentration at which 50% of the maximal effect (stimulation of PLC at P2Y1 receptor in the turkey erythrocyte membranes) is reached; Low potency agonist

Sequence of P2Y purinoceptor 1 (Meleagris gallopavo) (P49652 whole entry): as above

SMILES | Increase [1] | inhibition [2] | IC50 (P2Y purinoceptor 1 [3]) | inhibition [4] | EC50 (P2Y purinoceptor 1 [5]) | Increase [6] | inhibition [7] | EC50 (P2Y purinoceptor 1 [8])
CNc1ncnc2c1ncn2[C@H]1C[C@@H]2OP(=O)(O)OP(=O)(O)OC[C@H]2O1 | inactive | inactive | – | – | – | – | – | –
CNc1nc(I)nc2c1ncn2[C@H]1C[C@H](OP(=O)(O)O)[C@@H](COP(=O)(O)O)O1 | – | – | 891 nM | 87% | 4440 nM | 13% | – | –
O=c1ccn([C@H]2C[C@H](OP(=O)(O)O)[C@@H](COP(=O)(O)O)O2)c(=O)[nH]1 | inactive | – | – | – | – | – | inactive | –
CNc1ccnc2c1ncn2[C@H]1C[C@H](OP(=O)(O)O)[C@@H](COP(=O)(O)O)O1 | inactive | – | 904 nM | 96% | – | – | – | –
CCSc1nc(NC)c2ncn([C@H]3C[C@H](OP(=O)(O)O)[C@@H](COP(=O)(O)O)O3)c2n1 | inactive | – | 980 nM | 94% | – | – | – | –
Nc1nc2c(ncn2[C@H]2C[C@H](OP(=O)(O)O)[C@@H](COP(=O)(O)O)O2)c(=O)[nH]1 | inactive | – | 14900 nM | 93% | – | – | – | –
C=CCSc1nc(NC)c2ncn([C@H]3C[C@H](OP(=O)(O)O)[C@@H](COP(=O)(O)O)O3)c2n1 | inactive | – | 475 nM | 97% | – | – | – | –
CNc1nc(SC)nc2c1ncn2[C@H]1C[C@H](OP(=O)(O)O)[C@@H](COP(=O)(O)O)O1 | – | – | 362 nM | 94% | – | 6% | – | –
CNc1nc(N)nc2c1ncn2[C@H]1C[C@H](OP(=O)(O)O)[C@@H](COP(=O)(O)O)O1 | – | – | 1850 nM | 96% | – | 4% | – | –
Nc1ncnc2c1ncn2[C@@H]1CO[C@H](COP(=O)(O)O)[C@@H](OP(=O)(O)O)C1 | – | – | – | – | 2990 nM | 100% | inactive | –
Nc1ccn([C@H]2C[C@H](OP(=O)(O)O)[C@@H](COP(=O)(O)O)O2)c(=O)n1 | inactive | – | – | – | – | – | inactive | –
CCCSc1nc(NC)c2ncn([C@H]3C[C@H](OP(=O)(O)O)[C@@H](COP(=O)(O)O)O3)c2n1 | – | – | 449 nM | 94% | – | 7% | – | –
[N-]=[N+]=N[C@H]1[C@@H](OP(=O)(O)O)[C@H](n2cnc3c(N)ncnc32)O[C@@H]1COP(=O)(O)O | – | – | – | – | – | 46% | inactive | Partial agonist
Nc1ncnc2c1ncn2[C@H]1C[C@H](OP(=O)(O)O)[C@@H](COP(=O)(O)O)S1 | – | – | – | 38% | 12200 nM | 56% | – | –
CNc1nc(Cl)nc2c1ncn2[C@H]1C[C@H](OP(=O)(O)O)[C@@H](COP(=O)(O)O)O1 | inactive | – | 206 nM | 95% | – | – | – | –
CCCCCCSc1nc(NC)c2ncn([C@H]3C[C@H](OP(=O)(O)O)[C@@H](COP(=O)(O)O)O3)c2n1 | inactive | – | 3370 nM | 100% | – | – | – | –
CCCSc1nc(N)c2ncn([C@H]3C[C@H](OP(=O)(O)O)[C@@H](COP(=O)(O)O)O3)c2n1 | – | – | – | 46% | 1710 nM | 53% | – | –
CNc1nc(N)nc2c1ncn2[C@@H]1C[C@H](COP(=O)(O)O)[C@@H](OP(=O)(O)O)C1 | – | – | 5420 nM | 74% | 6490 nM | 26% | – | –
[N-]=[N+]=N[C@H]1[C@@H](OP(=O)(O)O)[C@H](n2cnc3c(N)ncnc32)O[C@@H]1COP(=O)(O)OP(=O)(O)OP(=O)(O)O | – | inactive | – | – | – | 49% | – | Partial agonist
CNc1ncnc2c1ncn2[C@H]1C[C@@H]2OP(=O)(O)OP(=O)(O)OP(=O)(O)OP(=O)(O)OC[C@H]2O1 | – | – | 158 nM | 87% | 20 nM | 14% | – | –
O=c1[nH]c(=O)n([C@H]2C[C@H](OP(=O)(O)O)[C@@H](COP(=O)(O)O)O2)cc1F | inactive | – | – | – | – | – | inactive | –
Nc1ncnc2c1ncn2[C@H]1C[C@H](O)[C@@H](COP(=O)(O)O)[S+]1[O-] (stereo partly specified) | inactive | – | – | – | – | – | inactive | –
Cc1cn([C@H]2C[C@H](OP(=O)(O)O)[C@@H](COP(=O)(O)O)O2)c(=O)[nH]c1=O | inactive | – | – | – | – | – | inactive | –

More lines, now with the values ahead:

Increase [1] | inhibition [2] | IC50 (P2Y purinoceptor 1 [3]) | inhibition [4] | EC50 (P2Y purinoceptor 1 [5]) | Increase [6] | inhibition [7] | EC50 (P2Y purinoceptor 1 [8]) | SMILES
inactive | – | 30700 nM | 59% | – | – | – | – | C=Cc1nc2c(N)ncnc2n1[C@H]1C[C@H](OP(=O)(O)O)[C@@H](COP(=O)(O)O)O1
inactive | – | 75100 nM | 53% | – | – | – | – | Cc1nc2c(N)ncnc2n1[C@H]1C[C@H](OP(=O)(O)O)[C@@H](COP(=O)(O)O)O1
inactive | inactive | – | – | – | – | – | – | CNc1nc2c(N)ncnc2n1[C@H]1C[C@H](OP(=O)(O)O)[C@@H](COP(=O)(O)O)O1
inactive | inactive | – | – | – | – | – | – | CSc1nc2c(N)ncnc2n1[C@H]1C[C@H](OP(=O)(O)O)[C@@H](COP(=O)(O)O)O1
– | – | 1890 nM | 78% | – | 22% | – | – | CSc1nc(N)c2ncn([C@H]3C[C@H](OP(=O)(O)O)[C@@H](COP(=O)(O)O)O3)c2n1
– | – | – | 80% | – | 19% | – | – | Nc1nc(Cl)nc2c1ncn2[C@H]1C[C@H](OP(=O)(O)O)[C@@H](COP(=O)(O)O)O1
inactive | – | – | – | – | – | inactive | – | COc1nc2c(N)ncnc2n1[C@H]1C[C@H](OP(=O)(O)O)[C@@H](COP(=O)(O)O)O1
– | – | 19600 nM | 78% | 27700 nM | 22% | – | – | Nc1ncnc2c1ncn2[C@H]1C[C@H](OP(=O)(O)O)[C@@H](COCP(=O)(O)O)O1
– | – | 4590 nM | 84% | 1980 nM | 16% | – | – | CCSc1nc(N)c2ncn([C@H]3C[C@H](OP(=O)(O)O)[C@@H](COP(=O)(O)O)O3)c2n1
inactive | – | – | – | – | – | inactive | – | COP(=O)(O)OC[C@H]1O[C@@H](n2cnc3c(N)ncnc32)C[C@@H]1OP(=O)(O)OC
– | – | – | 87% | – | 12% | – | – | Nc1ncnc2c1ncn2[C@H]1C[C@H](OP(=O)(O)O)[C@@H](COP(=O)(O)O)O1
– | – | 2530 nM | 73% | 7210 nM | 27% | – | – | Nc1ncnc2c1ncn2[C@@H]1C[C@H](COP(=O)(O)O)[C@@H](OP(=O)(O)O)C1
– | – | 14900 nM | 56% | 2340 nM | 44% | – | – | Nc1ncnc2c1ncn2[C@@H]1O[C@H](COP(=O)(O)O)[C@@H](OP(=O)(O)O)[C@H]1O
inactive | inactive | > 100000 nM | – | – | – | – | – | CONc1ncnc2c1ncn2[C@H]1C[C@H](OP(=O)(O)O)[C@@H](COP(=O)(O)O)O1
